Measurements from ChEMBL document CHEMBL4823250, “Discovery of thalidomide-based PROTAC small molecules as the highly efficient SHP2 degraders” (Eur J Med Chem, 2021).
Active and inactive are the calls of the source. No cut-off for these calls is given here.

Columns and labels:
MV4-11 [1] = experiment: Antiproliferative activity against human MV4-11 cells assessed as inhibition of cell proliferation measured after 72 hrs by MTS assay; format: functional, cell-based; conditions: MV4-11, 72 h
Outline: (§1)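 MV4;11 (ATCC, STR-authenticated) in IMDM with 10% FBS, penicillin/streptomycin, 37 °C, 5% CO2. Seeded at 1.0–4.0 × 10^4 cells/well, rested 2 h, then exposed to 0.01% DMSO or graded compound concentrations for 72 h. MTS/PMS added for 2–4 h. IC50 from sigmoidal variable-slope nonlinear regression; mean ± SEM of at least three separate assays, each in triplicate.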

[2] = target: T1, Tyrosine-protein phosphatase non-receptor type 11 (Homo sapiens, UniProt Q06124); experiment: Inhibition of human SHP2 catalytic activity
T1 sequence (Q06124 whole entry): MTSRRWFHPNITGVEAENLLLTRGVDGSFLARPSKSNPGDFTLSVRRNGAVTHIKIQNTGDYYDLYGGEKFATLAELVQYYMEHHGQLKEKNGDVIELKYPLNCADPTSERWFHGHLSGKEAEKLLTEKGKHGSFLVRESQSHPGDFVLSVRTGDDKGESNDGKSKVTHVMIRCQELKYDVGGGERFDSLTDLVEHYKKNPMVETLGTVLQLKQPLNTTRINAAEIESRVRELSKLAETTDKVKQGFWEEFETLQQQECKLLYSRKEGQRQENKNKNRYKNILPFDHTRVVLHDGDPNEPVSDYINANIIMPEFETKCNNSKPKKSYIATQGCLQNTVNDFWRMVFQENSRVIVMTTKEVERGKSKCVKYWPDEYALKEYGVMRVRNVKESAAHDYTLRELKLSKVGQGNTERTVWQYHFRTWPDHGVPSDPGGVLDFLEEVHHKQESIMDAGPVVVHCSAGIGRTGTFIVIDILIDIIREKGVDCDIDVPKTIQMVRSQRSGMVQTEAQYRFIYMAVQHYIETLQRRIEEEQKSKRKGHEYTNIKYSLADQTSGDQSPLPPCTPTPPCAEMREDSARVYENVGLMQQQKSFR

[3] = target: Protein cereblon/Tyrosine-protein phosphatase non-receptor type 11 (Homo sapiens, UniProt Q06124+Q96SW2); experiment: Protac activity at SHP2/CRBN in human MV4-11 cells assessed as SHP2 degradation at 8 nM measured after 12 hrs by Western blot analysis relative to control; format: cell-based
Chain of Protein cereblon/Tyrosine-protein phosphatase non-receptor type 11 (Q96SW2 whole entry partner, one chain of several): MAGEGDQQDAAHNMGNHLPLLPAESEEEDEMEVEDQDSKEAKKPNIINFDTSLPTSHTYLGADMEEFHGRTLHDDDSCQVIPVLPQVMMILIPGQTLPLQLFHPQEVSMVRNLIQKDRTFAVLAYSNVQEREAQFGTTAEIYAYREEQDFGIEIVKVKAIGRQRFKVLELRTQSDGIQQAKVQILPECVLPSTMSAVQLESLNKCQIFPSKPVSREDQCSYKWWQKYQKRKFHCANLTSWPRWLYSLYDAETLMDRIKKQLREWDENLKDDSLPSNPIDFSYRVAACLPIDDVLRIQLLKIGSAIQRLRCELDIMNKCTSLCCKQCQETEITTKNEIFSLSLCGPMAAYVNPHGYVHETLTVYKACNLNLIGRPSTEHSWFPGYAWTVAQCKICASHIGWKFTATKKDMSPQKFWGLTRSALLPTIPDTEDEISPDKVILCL
Outline: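 MV4-11 cells (IMDM, 10% FBS, 37 °C, 5% CO2) plated at 1.0×10^6 cells/well and exposed 12 h to 8 or 200 nM. Lysis in RIPA with protease inhibitors, then SDS-PAGE, nitrocellulose transfer and anti-human SHP2 immunoblot. SHP2 signal normalized to GAPDH and percent degradation quantified by densitometry. Reported as the average of two independent measurements.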

MV4-11 [4] = experiment: Induction of apoptosis in human MV4-11 cells assessed as necrotic cells at 70 nM measured after 48 hrs by Annexin V/FITC-PI staining based flowcytometry assay (reference value: 0.07%); format: functional
MV4-11 [5] = experiment: Induction of apoptosis in human MV4-11 cells assessed as viable cells at 600 nM measured after 48 hrs by Annexin V/FITC-PI staining based flowcytometry assay (reference value: 91%); format: functional
MV4-11 [6] = experiment: Induction of apoptosis in human MV4-11 cells assessed as necrotic cells at 200 nM measured after 48 hrs by Annexin V/FITC-PI staining based flowcytometry assay (reference value: 0.07%); format: functional
MV4-11 [7] = experiment: Cell cycle arrest in human MV4-11 cells assessed as accumulation at G1 phase at 200 nM measured after 24 hrs by PI staining based flow cytometry assay; format: functional
Outline: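 MV4-11 cells treated 24 h, then washed twice in cold PBS and fixed in ethanol overnight at 4 °C. Stained with propidium iodide plus RNase for 15 min at 37 °C. Cell-cycle distribution measured by flow cytometry.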

MV4-11 [8] = experiment: Induction of apoptosis in human MV4-11 cells assessed as early apoptotic cells at 200 nM measured after 48 hrs by Annexin V/FITC-PI staining based flowcytometry assay (reference value: 2.99%); format: functional
MV4-11 [9] = experiment: Induction of apoptosis in human MV4-11 cells assessed as viable cells at 70 nM measured after 48 hrs by Annexin V/FITC-PI staining based flowcytometry assay (reference value: 91%); format: functional
MV4-11 [10] = experiment: Induction of apoptosis in human MV4-11 cells assessed as viable cells at 200 nM measured after 48 hrs by Annexin V/FITC-PI staining based flowcytometry assay (reference value: 91%); format: functional
MV4-11 [11] = experiment: Induction of apoptosis in human MV4-11 cells assessed as late apoptotic cells at 600 nM measured after 48 hrs by Annexin V/FITC-PI staining based flowcytometry assay (reference value: 5.95%); format: functional
MV4-11 [12] = experiment: Induction of apoptosis in human MV4-11 cells assessed as late apoptotic cells at 200 nM measured after 48 hrs by Annexin V/FITC-PI staining based flowcytometry assay (reference value: 5.95%); format: functional
MV4-11 [13] = experiment: Cytotoxicity against CRBN knock out human MV4-11 cells assessed as cell viability measured after 72 hrs by MTS assay; format: cell-based; conditions: MV4-11, 72 h
Outline: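 MV4;11 cells with CRBN knocked out, cultured in IMDM with 10% FBS, penicillin/streptomycin, 37 °C, 5% CO2. Seeded at 1.0–4.0 × 10^4 cells/well, rested 2 h, then given 0.01% DMSO or graded compound concentrations for 72 h. Viability by MTS/PMS over 2–4 h. IC50 from sigmoidal variable-slope fit; mean ± SEM of ≥3 assays in triplicate.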

MV4-11 [14] = experiment: Induction of apoptosis in human MV4-11 cells assessed as early apoptotic cells at 70 nM measured after 48 hrs by Annexin V/FITC-PI staining based flowcytometry assay (reference value: 2.99%); format: functional
MV4-11 [15] = experiment: Induction of apoptosis in human MV4-11 cells assessed as early apoptotic cells at 600 nM measured after 48 hrs by Annexin V/FITC-PI staining based flowcytometry assay (reference value: 2.99%); format: functional
MV4-11 [16] = experiment: Induction of apoptosis in human MV4-11 cells assessed as late apoptotic cells at 70 nM measured after 48 hrs by Annexin V/FITC-PI staining based flowcytometry assay (reference value: 5.95%); format: functional
MV4-11 [17] = experiment: Cytotoxicity against human MV4-11 cells assessed as cell viability measured after 72 hrs by MTS assay; format: functional, cell-based; conditions: MV4-11, 72 h; outline: as §1
MV4-11 [18] = experiment: Induction of apoptosis in human MV4-11 cells assessed as necrotic cells at 600 nM measured after 48 hrs by Annexin V/FITC-PI staining based flowcytometry assay (reference value: 0.07%); format: functional

## C[C@@H]1OCC2(CCN(c3cnc(Sc4cccc(N)c4Cl)c(N)n3)CC2)[C@@H]1N
MV4-11 [1]
  IC50: 60 nM
[2]
  IC50: 17 nM

## C[C@@H]1OCC2(CCN(c3cnc(Sc4cccc(NC(=O)CCC(=O)NCCOCCNc5ccc6c(c5)C(=O)N(C5CCC(=O)NC5=O)C6=O)c4Cl)c(N)n3)CC2)[C@@H]1N (some centres undefined)
[3]
  Activity: < 5%

## C[C@@H]1OCC2(CCN(c3cnc(Sc4cccc(NC(=O)CCC(=O)NCCCCCCCCNc5cccc6c5C(=O)N(C5CCC(=O)NC5=O)C6=O)c4Cl)c(N)n3)CC2)[C@@H]1N (some centres undefined)
[3]
  Activity: 22%

## C[C@@H]1OCC2(CCN(c3cnc(Sc4cccc(NC(=O)CCC(=O)NCCOCCOCCNc5cccc6c5C(=O)N(C5CCC(=O)NC5=O)C6=O)c4Cl)c(N)n3)CC2)[C@@H]1N (some centres undefined)
[3]
  Activity: 25%

## C[C@@H]1OCC2(CCN(c3cnc(Sc4cccc(NC(=O)CCC(=O)NCCCOCCOCCOCCCNc5ccc6c(c5)C(=O)N(C5CCC(=O)NC5=O)C6=O)c4Cl)c(N)n3)CC2)[C@@H]1N (some centres undefined)
[3]
  Activity: 42%

## C[C@@H]1OCC2(CCN(c3cnc(Sc4cccc(NC(=O)CCC(=O)NCCCCCCCCCCNc5cccc6c5C(=O)N(C5CCC(=O)NC5=O)C6=O)c4Cl)c(N)n3)CC2)[C@@H]1N (some centres undefined)
[3]
  Activity: 0%

## CC1(N)CCN(c2cnc(-c3cccc(Cl)c3Cl)c(N)n2)CC1
MV4-11 [4]
  Activity: 0.078%
MV4-11 [5]
  Activity: 86.5%
MV4-11 [1]
  IC50: 475 nM
MV4-11 [6]
  Activity: 0.099%
MV4-11 [7]
  Activity: Active
MV4-11 [8]
  Activity: 4.68%
MV4-11 [9]
  Activity: 94%
MV4-11 [10]
  Activity: 88.5%
MV4-11 [11]
  Activity: 7.74%
MV4-11 [12]
  Activity: 6.43%
MV4-11 [13]
  IC50: 803 nM
MV4-11 [14]
  Activity: 3.98%
MV4-11 [15]
  Activity: 5.08%
MV4-11 [16]
  Activity: 4.52%
MV4-11 [17]
  IC50: 572 nM
MV4-11 [18]
  Activity: 0.098%

## C[C@@H]1OCC2(CCN(c3cnc(Sc4cccc(NC(=O)CCC(=O)NCCCCCCCCCCCNc5cccc6c5C(=O)N(C5CCC(=O)NC5=O)C6=O)c4Cl)c(N)n3)CC2)[C@@H]1N (some centres undefined)
[3]
  Activity: 26%
